In ChEMBL document CHEMBL1137537, “Novel oxotremorine-related heterocyclic derivatives: Synthesis and in vitro pharmacology at the muscarinic receptor subtypes” (Bioorg Med Chem, 2007):

How the values were obtained:
Oryctolagus cuniculus = species: Oryctolagus cuniculus; assay: Intrinsic activity at muscarinic M1 receptor in electrically stimulated New Zealand rabbit vas deferens relative to McN-A-343; assay type: tissue-based
Summary of the method: (§1)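 Intrinsic activity as ratio of compound's maximal response to that of reference full agonist (McN-A-343 for vas deferens, bethanechol for atrium and ileum), from cumulative concentration–response curves; mean of 6-8 experiments.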

[1] = target: T1, Muscarinic acetylcholine receptor M1 (Homo sapiens, UniProt P11229); assay: biochemical; assay type: cell-based, CHO
T1 sequence (P11229 whole entry): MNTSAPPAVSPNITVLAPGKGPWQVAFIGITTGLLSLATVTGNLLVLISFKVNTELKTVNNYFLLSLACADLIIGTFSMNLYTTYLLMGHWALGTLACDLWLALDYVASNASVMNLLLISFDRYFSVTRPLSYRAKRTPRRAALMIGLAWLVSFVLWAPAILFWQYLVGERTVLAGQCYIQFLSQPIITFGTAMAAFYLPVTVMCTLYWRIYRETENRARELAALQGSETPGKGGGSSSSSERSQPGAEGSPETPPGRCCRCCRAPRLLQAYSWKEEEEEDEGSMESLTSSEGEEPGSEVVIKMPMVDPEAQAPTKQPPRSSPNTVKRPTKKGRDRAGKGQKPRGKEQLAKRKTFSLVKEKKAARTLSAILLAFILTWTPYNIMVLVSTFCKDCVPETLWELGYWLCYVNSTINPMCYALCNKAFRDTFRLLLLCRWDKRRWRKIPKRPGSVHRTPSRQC

[2] = target: T2, Muscarinic acetylcholine receptor M2 (Homo sapiens, UniProt P08172); assay: Displacement of [3H]QNB from human muscarinic M2 receptor expressed in CHO cells; assay type: cell-based
T2 sequence (P08172 whole entry): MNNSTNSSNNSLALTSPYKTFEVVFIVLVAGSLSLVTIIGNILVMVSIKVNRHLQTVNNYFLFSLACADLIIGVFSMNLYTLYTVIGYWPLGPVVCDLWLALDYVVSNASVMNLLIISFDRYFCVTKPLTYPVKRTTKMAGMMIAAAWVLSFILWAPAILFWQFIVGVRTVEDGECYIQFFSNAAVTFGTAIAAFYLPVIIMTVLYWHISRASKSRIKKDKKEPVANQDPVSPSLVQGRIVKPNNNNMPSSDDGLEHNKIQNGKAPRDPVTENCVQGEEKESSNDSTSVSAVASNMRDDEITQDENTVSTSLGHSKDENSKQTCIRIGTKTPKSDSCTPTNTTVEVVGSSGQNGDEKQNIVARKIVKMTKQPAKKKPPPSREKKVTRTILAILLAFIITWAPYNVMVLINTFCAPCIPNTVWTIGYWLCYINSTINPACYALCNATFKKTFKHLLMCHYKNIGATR
Summary of the method: (§2)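 Membranes (10-50 µg protein) from stable CHO lines expressing human m2-m5, competed against 180 pM [3H]QNB in 50 mM Tris-HCl pH 7.4 with 1% DMSO; 120 min at 25 °C to equilibrium; nonspecific binding with 0.5 µM atropine; GF-C filtration, scintillation counting; IC50 by logistic fit, Ki via Cheng–Prusoff using saturation-derived KD (5–2500 pM [3H]QNB).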

[3] = target: Muscarinic acetylcholine receptor M3 (Homo sapiens, UniProt P20309); assay: Displacement of [3H]QNB from human muscarinic M3 receptor expressed in CHO cells; assay type: cell-based
Muscarinic acetylcholine receptor M3, sequence (P20309 whole entry): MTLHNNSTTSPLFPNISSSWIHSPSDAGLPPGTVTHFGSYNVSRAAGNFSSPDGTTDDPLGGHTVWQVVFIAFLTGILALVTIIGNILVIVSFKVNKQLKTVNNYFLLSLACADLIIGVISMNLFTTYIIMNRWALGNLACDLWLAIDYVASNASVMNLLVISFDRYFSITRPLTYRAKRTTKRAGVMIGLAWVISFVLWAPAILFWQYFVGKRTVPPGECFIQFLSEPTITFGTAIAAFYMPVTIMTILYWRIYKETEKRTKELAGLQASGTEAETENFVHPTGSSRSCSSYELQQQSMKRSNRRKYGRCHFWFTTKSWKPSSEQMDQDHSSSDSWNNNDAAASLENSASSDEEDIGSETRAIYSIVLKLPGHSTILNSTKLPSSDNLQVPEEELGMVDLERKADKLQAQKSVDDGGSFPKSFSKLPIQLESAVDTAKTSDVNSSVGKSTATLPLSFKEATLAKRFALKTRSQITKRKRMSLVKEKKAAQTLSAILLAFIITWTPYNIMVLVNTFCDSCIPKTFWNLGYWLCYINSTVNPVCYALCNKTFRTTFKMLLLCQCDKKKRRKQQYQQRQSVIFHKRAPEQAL

[4] = target: T3, Muscarinic acetylcholine receptor M4 (Homo sapiens, UniProt P08173); assay: Displacement of [3H]QNB from human muscarinic M4 receptor expressed in CHO cells; assay type: cell-based; summary of the method: as §2
T3 sequence (P08173 whole entry): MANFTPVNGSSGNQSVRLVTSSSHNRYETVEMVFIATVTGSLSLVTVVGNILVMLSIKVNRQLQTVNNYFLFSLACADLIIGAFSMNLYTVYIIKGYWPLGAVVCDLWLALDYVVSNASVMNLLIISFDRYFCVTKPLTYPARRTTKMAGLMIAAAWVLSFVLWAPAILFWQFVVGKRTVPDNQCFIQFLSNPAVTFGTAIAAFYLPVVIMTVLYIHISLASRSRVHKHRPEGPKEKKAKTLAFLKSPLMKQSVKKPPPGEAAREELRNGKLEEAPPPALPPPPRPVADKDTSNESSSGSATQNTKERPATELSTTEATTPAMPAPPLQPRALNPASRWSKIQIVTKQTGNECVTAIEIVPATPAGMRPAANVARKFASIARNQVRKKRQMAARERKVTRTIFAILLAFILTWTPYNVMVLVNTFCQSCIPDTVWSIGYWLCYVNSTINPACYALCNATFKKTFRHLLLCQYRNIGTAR

[5] = target: T4, Muscarinic acetylcholine receptor M5 (Homo sapiens, UniProt P08912); assay: Displacement of [3H]QNB from human muscarinic M5 receptor expressed in CHO cells; assay type: cell-based
T4 sequence (P08912 whole entry): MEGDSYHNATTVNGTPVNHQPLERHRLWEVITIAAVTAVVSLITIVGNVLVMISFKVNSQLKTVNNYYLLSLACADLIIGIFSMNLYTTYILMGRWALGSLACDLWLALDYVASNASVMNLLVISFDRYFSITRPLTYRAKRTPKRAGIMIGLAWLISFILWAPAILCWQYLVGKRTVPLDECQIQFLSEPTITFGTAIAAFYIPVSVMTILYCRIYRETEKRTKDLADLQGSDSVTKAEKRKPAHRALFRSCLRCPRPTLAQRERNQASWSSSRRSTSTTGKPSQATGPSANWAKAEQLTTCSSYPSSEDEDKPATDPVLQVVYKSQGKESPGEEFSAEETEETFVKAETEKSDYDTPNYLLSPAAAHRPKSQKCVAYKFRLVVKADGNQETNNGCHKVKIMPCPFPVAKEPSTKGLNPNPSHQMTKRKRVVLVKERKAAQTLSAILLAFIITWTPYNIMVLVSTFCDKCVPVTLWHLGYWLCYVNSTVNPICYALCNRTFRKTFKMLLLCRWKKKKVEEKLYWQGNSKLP

Cavia porcellus = species: Cavia porcellus; assay: Intrinsic activity at muscarinic M2 receptor in electrically stimulated guinea-pig left atrium relative to benthanechol; assay type: tissue-based; details: Cardiac atrium; summary of the method: as §1
[6] = target: Muscarinic acetylcholine receptor M3 (Cavia porcellus) (UniProt Q8VH26); assay: Intrinsic activity at muscarinic M3 receptor in guinea-pig ileum relative to benthanechol; assay type: tissue-based; summary of the method: as §1
Muscarinic acetylcholine receptor M3 (Cavia porcellus), sequence (Q8VH26 1-587): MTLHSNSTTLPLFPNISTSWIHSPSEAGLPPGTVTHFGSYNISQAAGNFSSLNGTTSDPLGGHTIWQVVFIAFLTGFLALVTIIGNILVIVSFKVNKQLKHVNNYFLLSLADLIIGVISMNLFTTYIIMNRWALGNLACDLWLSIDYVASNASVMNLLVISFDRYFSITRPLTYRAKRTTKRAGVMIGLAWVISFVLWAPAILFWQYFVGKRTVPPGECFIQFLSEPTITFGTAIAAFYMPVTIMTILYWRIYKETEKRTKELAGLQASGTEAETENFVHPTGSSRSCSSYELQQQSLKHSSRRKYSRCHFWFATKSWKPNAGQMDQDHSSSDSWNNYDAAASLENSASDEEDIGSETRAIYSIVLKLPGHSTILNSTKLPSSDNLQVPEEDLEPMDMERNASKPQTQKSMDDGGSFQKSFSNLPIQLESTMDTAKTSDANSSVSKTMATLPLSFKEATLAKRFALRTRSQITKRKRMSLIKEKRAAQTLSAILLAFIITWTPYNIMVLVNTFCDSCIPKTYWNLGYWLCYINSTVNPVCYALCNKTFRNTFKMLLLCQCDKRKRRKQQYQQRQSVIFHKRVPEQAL

[7] = Antagonist activity at muscarinic M1 receptor in electrically stimulated New Zealand rabbit vas deferens; assay type: functional, Oryctolagus cuniculus
Summary of the method: (§3)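 Antagonist mode: after 30 min incubation with test compound (10 nM–100 µM), concentration–response curve to full agonist (bethanechol or McN-A-343) repeated; pKB as molar concentration giving twofold EC50 shift, Furchgott's method; mean of 6-8 experiments.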

[8] = Antagonist activity at muscarinic M2 receptor in electrically stimulated guinea-pig left atrium; assay type: functional, Cavia porcellus, Cardiac atrium; summary of the method: as §3
[9] = target: Muscarinic acetylcholine receptor M3 (Cavia porcellus) (UniProt Q8VH26); assay: Antagonist activity at muscarinic M3 receptor in guinea-pig ileum; assay type: functional, tissue-based; summary of the method: as §3

C[N+]1(CC#CCOc2cc(-c3ccccc3)on2)CCCC1.[I-]
Intrinsic activity (Oryctolagus cuniculus): 0
Ki [1]: 3.38 µM
Ki [2]: > 10 µM
Ki [3]: 1.45 µM
Ki [4]: 5.99 µM
Ki [5]: 1.84 µM
Intrinsic activity (Cavia porcellus): 0
Intrinsic activity [6]: 0
pKb [7]: 6.88
pKb [8]: 5.95
pKb [9]: 5.53
